Compound activity: PubChem BioAssay, several laboratories
Rce1 inh: yeast Rce1p protease inhibitors, primary screen, biochemical, fluorescence, cell-free homogeneous; AID 2563, 2010; yeast membranes, quenched prenylated peptide cleavage fluorescence; CAAX prenyl protease 2 (Saccharomyces cerevisiae (strain ATCC 204508 / S288c)), Q03530; 290,000 compounds, 0.27% hits; calls only;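 active = fall in fluorescence gain of 50% or more versus controls, with final raw signal at or below 3038400; inconclusive = same 50% fall but final raw signal above 3038400; inactive = fall in fluorescence gain under 50%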;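 note: plate controls were neutral control wells for no effect and wells lacking membranes for full effect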
Target sequence (Q03530 whole entry, looked up): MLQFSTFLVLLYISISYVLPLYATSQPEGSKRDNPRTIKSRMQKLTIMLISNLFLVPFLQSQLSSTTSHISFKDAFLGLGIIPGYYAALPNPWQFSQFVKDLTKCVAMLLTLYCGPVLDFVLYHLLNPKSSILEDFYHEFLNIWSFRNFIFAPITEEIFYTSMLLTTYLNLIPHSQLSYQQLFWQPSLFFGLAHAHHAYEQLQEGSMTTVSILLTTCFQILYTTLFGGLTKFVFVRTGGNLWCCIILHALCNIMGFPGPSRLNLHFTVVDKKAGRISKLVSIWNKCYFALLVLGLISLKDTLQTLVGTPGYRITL
T cell modulator: modulators of CD8 T cell-vesicle binding, primary screen, mouse 2C CD8+ T cells, flow cytometry; 2C CD8+ T cell-vesicle binding; active compounds read low; response (vesicle binding), % at 7 µM; 330,000 compounds, 0.068% hits;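 active = response, share of CD8 T cells binding vesicles, and their 90th percentile fluorescence all below set limits, cut at about 80% in these data, passing the limit was not always enough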;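 note: values below 100% mean blocked vesicle binding to the CD8+ T cells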
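Assay system – 2C mouse CD8+ T cells · Also added – QL9-loaded Drosophila micro-vesicles · Timing – Cell–vesicle co-incubation 1.5 h at 37 °C, staining 20 min on ice · Signal – flow cytometry of vesicle-bound cells · Measure – percent CD8+ FL2 mean versus row control · Controls – Peptide-free naked vesicles (low) and QL9 vesicles with 0.7% DMSO vehicle (high)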
V-ATPase pHluor: regulators of yeast V-ATPase proton pumping, primary screen, pHLuorin cytosolic pH fluorescence | 350,000 compounds, 0.37% hits | response, % at 10 µM | S. cerevisiae; in the data active = response mostly above about 7.3%, no sharp cut-off; inactive = mostly below about 5.4%; note: actives read high
Yeast superoxide: reduction of superoxide in aged yeast, primary screen, HTS. S. cerevisiae aged cells, superoxide DHE fluorescence; active compounds read low. superoxide response (% of plate mean), % at 10 µM. 330,000 compounds, 0.18% hits;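 active = superoxide response under a set limit, about three screen SD below normal, cut at about 65% in these data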;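 note: yeast aged for seven days with compound at 30 °C before DHE staining; 100% = average MFI of all compound-treated wells on the plate with controls excluded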
MIN6 prolif: inducers of MIN6 beta-cell proliferation, primary screen, ATP luminescence, uHTS | MIN6 cells proliferation, ATPlite luminescence, 48 h; cells starved in 0.2% serum; 100% = growth in 10% serum | proliferation, % at 10 µM | 330,000 compounds, 0.29% hits;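 active = compounds whose signal lies at least 3.5 SD above the mean of all wells on their plate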;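 note: 0% = DMSO-treated cells in low-serum medium and 100% = 10% serum control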
proKLK7 act: proKLK7 zymogen activators, primary screen, biochemical, fluorescence intensity. activation, % at 7 µM. purified proKLK7, EDANS-DABCYL substrate fluorescence; 100% is mature enzyme control, 0% vehicle. 370,000 compounds, 0.9% hits;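 active = activation above the mean of all tested compounds plus 3 SD, computed per campaign excluding outliers beyond control limits, cut at about 13% in these data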
Target sequence (P49862 whole entry, looked up): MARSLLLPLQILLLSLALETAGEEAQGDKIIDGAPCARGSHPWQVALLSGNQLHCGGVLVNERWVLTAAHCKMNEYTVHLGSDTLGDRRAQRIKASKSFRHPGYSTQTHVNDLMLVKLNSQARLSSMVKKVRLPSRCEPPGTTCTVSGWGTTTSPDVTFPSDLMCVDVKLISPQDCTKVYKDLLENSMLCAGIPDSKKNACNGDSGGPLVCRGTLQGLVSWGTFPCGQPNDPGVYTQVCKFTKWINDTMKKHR
KLK7 act conf: proKLK7 zymogen activators, confirmation, biochemical, fluorescence intensity, triplicate; shares compounds with proKLK7 act; purified proKLK7, EDANS-DABCYL substrate fluorescence; scaled: vehicle 0, mature enzyme 100; activation, % at 7 µM; 3,200 compounds, 68% hits;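 active = activation, as change over the incubation, above the mean of all tested compounds plus 3 SD, cut at about 13% in these data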
EDANS interfere: EDANS-DABCYL substrate optical interference, artefact control for kallikrein-7 zymogen activator project, biochemical, fluorescence intensity, high throughput. shares compounds with proKLK7 act. no enzyme, 4 h; solvent 0%, active enzyme control 100%. activation, % at 7 µM. 3,200 compounds, 80% hits. AID 686952, 2013;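 active = activation above the all-compound mean plus 3 SD, ignoring values outside control-based bounds, cut at about 4.8% in these data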;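 note: value is the 4 h activation minus the activation read at time zero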
EDANS interf: counter-screen for kallikrein-7 activators: EDANS-DABCYL interference, dose response. EDANS-DABCYL peptide fluorescence interference, no enzyme. 250 compounds, 20% hits. EC50, µM. shares compounds with proKLK7 act;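 active = compounds that raise the fluorescence signal in this interference counterscreen, with EC50 at or below 10 µM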;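 note: intact quenched peptide substrate alone read at 355 nm excitation and 520 nm emission; signal is fluorescence gain from T0 to T4 after four hours at room temperature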
Starred values were filed as active, the others as inactive; i = inactive; ? = inconclusive; . = not tested or not shown. An excerpt weighted towards active compounds, which were near 1.9% of everything screened.

SMILES	Rce1 inh	T cell modulator	V-ATPase pHluor	Yeast superoxide	MIN6 prolif	proKLK7 act	KLK7 act conf	EDANS interfere	others
C=CCN(c1ccccc1)S(=O)(=O)c1cccc(C(=O)Oc2ccc3c(C)cc(=O)oc3c2)c1	i	301	-2	100	0	42*	405*	422*
NC(=O)COC(=O)c1cc(-c2ccco2)nc2ccccc12	i	436	-1	134	-1	161*	63*	72*
CN(C)C=Nc1ccc2nc3c(cc2c1)[nH]c1ccccc13	i	175	0	115	-7	49*	50*	41*	EDANS interf=>69
CC(C)CC(=O)Nc1ccc(-c2cn3cccnc3n2)cc1	?	202	-3	81	-5	70*	66*	68*
Cc1ccc(-n2nnnc2-c2ccccc2)cc1	i	437	4	104	4	0	.	.
COc1cccc(CNC(=O)[C@H]2CCCN2C(=O)[C@H]2CCCN2C(=O)c2ccc(F)c(F)c2)c1	.	.	.	.	.	0	.	.
Cc1ccc(-c2cc(C(=O)NCC3(N(C)C)CCCCC3)c3ccccc3n2)o1	.	.	-1	.	.	72*	21*	46*
N#Cc1c(C(F)(F)F)cc(-c2cccc(Cl)c2)[nH]c1=O	i	526	8	97	-3	20*	51*	48*
O=c1[nH]c2cc3c(cc2cc1CN(Cc1nnnn1C1CCCC1)C1CCCC1)OCCO3	i	610	-3	126	0	29*	-1	-2
COc1ccc2cc(-c3cccc4[nH]cc(C)c34)ccc2c1	.	.	.	.	.	-2	.	.
CCC(=O)Oc1c(C(=O)CC)cc2c(C)cc(=O)oc2c1C	i	175	-1	102	0	540*	810*	812*
CC(C)c1cccc(C2=CC(=O)C[C@H](c3ccc4c(c3)OCO4)C2)c1	.	179	-1	97	-6	0	.	.
O=C(NC1CCCC1)N1CCC(c2nc3ccc(Cl)cc3[nH]2)CC1	.	.	.	.	.	0	.	.
Cc1ccccc1-c1n[nH]c(=S)o1	i	184	2	111	-3	0	.	.
CC(C)=CCn1c2ccc(NC(=O)NCc3ccc(F)cc3)cc2c(=O)n1C	.	.	.	.	.	18*	3	-1
CC(C)(C)c1ccc(-n2ncc3c2CCCC3NC(=O)c2cnccn2)cc1 (stereo unspecified)	i	332	4	98	-8	0	.	.
CCCc1cc(=O)oc2c3c(cc(OCC(=O)N[C@@H](C)C(=O)O)c12)OC(C)(C)CC3	?	49	1	84	2	49*	70*	78*
Cc1cc(=O)oc2cc(OCCCN3C(=O)c4ccccc4C3=O)ccc12	i	618	4	111	-1	0	.	.
COc1ccc(CCN(Cc2cc3ccc(C)cc3[nH]c2=O)C(C)=O)cc1OC	i	208	2	88	0	1	.	.
CC1(C)CC(=O)c2cc(OCC(=O)NCc3cccnc3)ccc2O1	i	294	-1	100	-2	48*	62*	66*
COC(=O)C1CCN(C(=O)C2CC(=O)N(c3ccc(OC)cc3)C2c2ccc(OC)cc2)CC1 (stereo unspecified)	.	.	.	.	.	0	.	.
NC(=O)COc1ccc2cc(-c3ccc(F)cc3)c(=O)oc2c1	.	215	-1	96	-5	33*	-14	-63
COC(=O)C1=CN(c2ccc(OC)cc2OC)C(N)=C(C#N)C1c1ccccc1F (stereo unspecified)	.	.	.	.	.	114*	19*	41*
Cc1ccccc1NC(=O)c1cc(-c2ccco2)nc2ccccc12	.	.	0	.	.	-178	.	.
C[N+]1=C(N)NC2=C3CCCCC3n3c(=O)n(-c4ccccc4)c(=O)n3C2C1 (stereo unspecified)	.	.	.	.	.	0	.	.
SMILES	Rce1 inh	T cell modulator	V-ATPase pHluor	Yeast superoxide	MIN6 prolif	proKLK7 act	KLK7 act conf	EDANS interfere	others
Cc1ccc2c(c1)COc1c3ccc(C(=O)NC(C)C)cc3nn1-2	i	i	-1	105	-5	7	.	.
C=CCn1c(N)c(C(=O)OCCC)c2nc3ccccc3nc21	i	358	0	103	-3	60*	52*	50*
CN(C(=O)CN1C(=O)c2cccc(N)c2C1=O)C1CCCCC1	.	421	-2	98	-6	109*	74*	76*
NC(=O)c1ccccc1NC(=O)c1ccc2ccccc2c1	i	500	0	96	-5	15*	-3	-3
CN(C)/C=N/c1nc2nccc(-c3ccccc3)n2n1	i	306	-2	94	1	12	.	.
Cc1cc(C)cc(OC(C)C(=O)Nc2ccc3c(c2)n(C)c(=O)n3C)c1 (stereo unspecified)	i	246	-1	105	-4	-1	.	.
Cc1cc2nc(-c3ccc[nH]c3=O)n(Cc3ccc(F)cc3)c2cc1C	i	133	-5	95	-4	22*	-1	0
Cc1cccc2sc(N(CCCN(C)C)C(=O)c3ccco3)nc12	i	275	-2	92	-3	0	.	.
O=C(NCCCO)c1cc2c(cn1)[nH]c1ccccc12	i	268	-1	110	-5	14*	5	7.6*
Cc1cc(=O)oc2c(CN3CCOCC3)c(O)ccc12	.	.	-1	.	.	100*	74*	65*
CC(=O)Nc1ccc(S(=O)(=O)NNC(=O)NC23CC4CC(CC(C4)C2)C3)cc1	i	196	-3	75	-1	1	.	.
CCN(CC)c1ccc(Nc2cc3n(c(=O)n2)CCc2cc(OC)c(OC)cc2-3)cc1	i	447	6	94	-4	21*	72*	74*
Cc1nn(CC(=O)OCC(=O)c2ccccc2)c(C)c1[N+](=O)[O-]	.	328	1	105	-4	1	.	.
Cc1ccc2[nH]c(=O)c3cc(C(=O)NCCN4CCN(C)CC4)sc3c2c1	i	133	0	90	-2	17*	-18	-22
COc1cc(Cn2c3ccc(NC(=O)CC(C)C(F)(F)F)cc3c(=O)n2C)ccc1F (stereo unspecified)	.	.	.	.	.	17*	-7	-7
O=S(=O)(NCC1(N2CCOCC2)CCCCC1)c1ccc(F)c(F)c1F	i	210	1	107	2	0	.	.
